In ChEMBL document CHEMBL1629574, “Novel chimeric beta-lactamase CTX-M-64, a hybrid of CTX-M-15-like and CTX-M-14 beta-lactamases, found in a Shigella sonnei strain resistant to various oxyimino-cephalosporins, including ceftazidime” (Antimicrob Agents Chemother, 2009):
pIC50, pKi: −log10 of the molar value. Converted amounts (≈) assume the structure as drawn.

Key:
[1] = Inhibition of Shigella sonnei UIH-1 beta-lactamase CTX-M-64 by spectrophotometry in presence of 100 uM nitrocefin
Method in brief: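 Recombinant CTX-M-64 was expressed from pET29a in E. coli BL21(DE3)pLysS (0.5 mM IPTG, 3 h, 37°C). It was purified by SP cation exchange (MES pH 6.0, NaCl gradient) then gel filtration. Enzyme was preincubated 5 min at 37°C with varied clavulanic acid before adding 100 μM nitrocefin. Hydrolysis was read at 485 nm in 50 mM phosphate pH 7.0, 37°C. IC50 is the inhibitor level halving the rate.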

Shigella sonnei [2] = experiment: Antimicrobial activity against Shigella sonnei UIH-1 expressing beta-lactamase CTX-M-64 by broth microdilution method; type: functional
Method in brief: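 MICs determined by CLSI broth microdilution on an automated panel system. […] Susceptibility categories assigned by CLSI criteria.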

Escherichia coli [3] = experiment: Antimicrobial activity against rifampicin-resistant Escherichia coli X1037 by broth microdilution method; type: functional
Escherichia coli [4] = experiment: Antimicrobial activity against Escherichia coli XL-1 Blue transconjugant harboring beta-lactamase CTX-M-64 by broth microdilution method; type: functional
Escherichia coli [5] = experiment: Antimicrobial activity against Escherichia coli XL-1 Blue harboring plasmid CL1920 by broth microdilution method; type: functional
Escherichia coli [6] = experiment: Antimicrobial activity against rifampicin-resistant Escherichia coli X1037 transconjugant by broth microdilution method; type: functional
Shigella sonnei [7] = experiment: Activity at Shigella sonnei UIH-1 beta-lactamase CTX-M-64 by spectrophotometry
Method in brief: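 Recombinant enzyme from E. coli BL21(DE3)pLysS/pET29a, purified by cation exchange and gel filtration. Assays at 37°C in 50 mM phosphate pH 7.0, six substrate concentrations, UV-vis readout. Km and kcat from Michaelis-Menten fits of initial rates.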

Shigella sonnei [8] = settings: UIH-1
Escherichia coli [9] = experiment: Antimicrobial activity against Escherichia coli XL-1 Blue harboring plasmid CL1920 by broth microdilution method in presence of 4 ug/ml beta-lactamase inhibitor clavulanic acid; type: functional
Escherichia coli [10] = experiment: Antimicrobial activity against Escherichia coli XL-1 Blue transconjugant harboring beta-lactamase CTX-M-64 by broth microdilution method in presence of 4 ug/ml beta-lactamase inhibitor clavulanic acid; type: functional
Shigella sonnei [11] = experiment: Antimicrobial activity against Shigella sonnei UIH-1 expressing beta-lactamase CTX-M-64 by broth microdilution method in presence of 4 ug/ml beta-lactamase inhibitor clavulanic acid; type: functional
Escherichia coli [12] = experiment: Antimicrobial activity against rifampicin-resistant Escherichia coli X1037 by broth microdilution method in presence of 4 ug/ml beta-lactamase inhibitor clavulanic acid; type: functional
Escherichia coli [13] = experiment: Antimicrobial activity against rifampicin-resistant Escherichia coli X1037 transconjugant by broth microdilution method in presence of 4 ug/ml beta-lactamase inhibitor clavulanic acid; type: functional
Shigella sonnei [14] = experiment: Antimicrobial activity against Shigella sonnei UIH-1 expressing beta-lactamase CTX-M-64 by disk diffusion method; type: functional
Method in brief: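 Non-β-lactam susceptibility determined by CLSI disk diffusion on the clinical isolate. Categories assigned by CLSI criteria.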

Escherichia coli [15] = experiment: Antimicrobial activity against rifampicin-resistant Escherichia coli X1037 transconjugant by disk diffusion method; type: functional
Method in brief: (§1)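 Non-β-lactam agents were tested by CLSI disk diffusion. Susceptibility categories were assigned by CLSI criteria.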

Escherichia coli [16] = experiment: Antimicrobial activity against rifampicin-resistant Escherichia coli X1037 by disk diffusion method; type: functional; method in brief: as §1
Escherichia coli [17] = experiment: Antimicrobial activity against Escherichia coli XL-1 Blue harboring plasmid CL1920 by disk diffusion method; type: functional
Escherichia coli [18] = experiment: Antimicrobial activity against Escherichia coli XL-1 Blue transconjugant harboring beta-lactamase CTX-M-64 by disk diffusion method; type: functional; method in brief: as §1
Shigella sonnei [19] = experiment: Antimicrobial activity against Shigella sonnei UIH-1 expressing beta-lactamase CTX-M-64 by disk diffusion method in presence of beta-lactamase inhibitor Sulbactam; type: functional
Escherichia coli [20] = experiment: Antimicrobial activity against Escherichia coli XL-1 Blue harboring beta-lactamase CTx-M-64transconjugant by disk diffusion method in presence of beta-lactamase inhibitor Sulbactam; type: functional
Shigella sonnei [21] = experiment: Antimicrobial activity against Shigella sonnei UIH-1 expressing beta-lactamase CTX-M-64 by broth microdilution method in presence of beta-lactamase inhibitor clavulanic acid
Escherichia coli [22] = experiment: Antimicrobial activity against rifampicin-resistant Escherichia coli X1037 by broth microdilution method in presence of beta-lactamase inhibitor clavulanic acid
Escherichia coli [23] = experiment: Antimicrobial activity against Escherichia coli XL-1 Blue harboring plasmid CL1920 by broth microdilution method in presence of beta-lactamase inhibitor clavulanic acid
Escherichia coli [24] = experiment: Antimicrobial activity against rifampicin-resistant Escherichia coli X1037 transconjugant by broth microdilution method in presence of beta-lactamase inhibitor clavulanic acid
[25] = Shigella sonnei, UIH-1, read-out: MIC
[26] = Escherichia coli, XL-1 Blue, read-out: MIC

Row | SMILES | MIC (Shigella sonnei [2]; [25]) [µg/mL] | MIC (Escherichia coli [3]) [µg/mL] | MIC (Escherichia coli [4]; [26]) [µg/mL] | MIC (Escherichia coli [5]) [µg/mL] | MIC (Escherichia coli [6]) [µg/mL] | further results
1 | O=C(O)[C@H]1/C(=C/CO)O[C@@H]2CC(=O)N21 [CLAVULANIC ACID] | – | – | – | – | – | pIC50 [1]: 8.00
2 | CCN1CCN(C(=O)N[C@@H](C(=O)N[C@@H]2C(=O)N3[C@@H]2SC(C)(C)[C@@H]3C(=O)O)c2ccccc2)C(=O)C1=O [PIPERACILLIN] | > 64 | ≤ 8 | > 64 | ≤ 8 | > 64 | –
3 | O=C(Cc1cccs1)N[C@@H]1C(=O)N2C(C(=O)O)=C(/C=C/c3ccc([N+](=O)[O-])cc3[N+](=O)[O-])CS[C@H]12 | – | – | – | – | – | Km (Shigella sonnei [7]): 14.8 µM; kcat (Shigella sonnei [7]): 252 s⁻¹; kcat/Km (Shigella sonnei [8]): 1.7 ×10⁷ /M/s
4 | CO/N=C(\C(=O)N[C@@H]1C(=O)N2C(C(=O)[O-])=C(C[n+]3ccn4ncccc43)CS[C@H]12)c1nsc(N)n1 [CEFOZOPRAN] | > 16 | ≤ 1 | > 16 | ≤ 1 | > 16 | –
5 | CO/N=C(\C(=O)N[C@@H]1C(=O)N2C(C(=O)O)=C(COC(C)=O)CS[C@H]12)c1csc(N)n1 [CEFOTAXIME] | 1020 (≈ 2250 µM) | ≤ 0.25 | – | ≤ 0.25 | 2050 (≈ 4500 µM) | MIC (Escherichia coli [9]): ≤ 0.12 µg/mL; MIC (Escherichia coli [10]): ≤ 0.12 µg/mL; MIC (Escherichia coli [4]): >2048 µg/mL; MIC (Shigella sonnei [11]): ≤ 0.12 µg/mL; Km (Shigella sonnei [7]): 103 µM; kcat (Shigella sonnei [7]): 197 s⁻¹; MIC (Escherichia coli [12]): ≤ 0.12 µg/mL; kcat/Km (Shigella sonnei [8]): 1.9 ×10⁶ /M/s; MIC (Escherichia coli [13]): ≤ 0.12 µg/mL
6 | C[C@@H](O)[C@H]1C(=O)N2C(C(=O)O)=C(S[C@@H]3CN[C@H](C(=O)N(C)C)C3)[C@H](C)[C@H]12 [MEROPENEM] | ≤ 0.5 | ≤ 0.5 | ≤ 0.5 | ≤ 0.5 | ≤ 0.5 | –
7 | CN(C)CCn1nnnc1SCC1=C(C(=O)O)N2C(=O)[C@@H](NC(=O)Cc3csc(N)n3)[C@H]2SC1 [CEFOTIAM] | – | – | – | – | – | MIC (Shigella sonnei [14]): > 16 µg/mL; MIC (Escherichia coli [15]): > 16 µg/mL; MIC (Escherichia coli [16]): ≤ 8 µg/mL; MIC (Escherichia coli [17]): ≤ 8 µg/mL; MIC (Escherichia coli [18]): > 16 µg/mL
8 | CCN1CCN(C(=O)N[C@@H](C(=O)N[C@@H]2C(=O)N3C(C(=O)O)=C(CSc4nnnn4C)CS[C@H]23)c2ccc(O)cc2)C(=O)C1=O [CEFOPERAZONE] | – | – | – | – | – | MIC (Shigella sonnei [14]): 8 µg/mL (≈ 12.4 µM); MIC (Shigella sonnei [19]): 8 µg/mL; MIC (Escherichia coli [18]): > 32 µg/mL; MIC (Escherichia coli [20]): > 32 µg/mL
9 | CC1(C)S[C@@H]2[C@H](NC(=O)[C@H](N)c3ccccc3)C(=O)N2[C@H]1C(=O)O [AMPICILLIN] | > 16 | ≤ 2 | > 16 | ≤ 2 | > 16 | Km (Shigella sonnei [7]): 19.5 µM; kcat (Shigella sonnei [7]): 36.9 s⁻¹; kcat/Km (Shigella sonnei [8]): 1.9 ×10⁶ /M/s
10 | CO/N=C(\C(=O)N[C@@H]1C(=O)N2C(C(=O)O)=C(CSc3nc(=O)c(O)nn3C)CS[C@H]12)c1csc(N)n1 [CEFTRIAXONE] | 1020 (≈ 1850 µM) | ≤ 0.25 | 2050 (≈ 3690 µM) | ≤ 0.25 | 2050 (≈ 3690 µM) | –
11 | N[C@@H](C(=O)N[C@@H]1C(=O)N2C(C(=O)O)=C(Cl)CS[C@H]12)c1ccccc1 [CEFACLOR ANHYDROUS] | > 16 | ≤ 2 | > 16 | ≤ 2 | > 16 | –
12 | CO/N=C(\C(=O)N[C@@H]1C(=O)N2C(C(=O)[O-])=C(C[N+]3(C)CCCC3)CS[C@H]12)c1csc(N)n1 | > 32 | – | > 32 | – | > 32 | Km (Shigella sonnei [7]): 505 µM; kcat (Shigella sonnei [7]): 67.7 s⁻¹; kcat/Km (Shigella sonnei [8]): 1.3 ×10⁵ /M/s
13 | C[C@H]1[C@H](NC(=O)/C(=N\OC(C)(C)C(=O)O)c2csc(N)n2)C(=O)N1S(=O)(=O)O [AZTREONAM] | 32 (≈ 73.5 µM) | – | 1020 (≈ 2350 µM) | – | 64 (≈ 147 µM) | –
14 | C[C@@H](O)[C@H]1C(=O)N2C(C(=O)O)=C(SCCNC=N)C[C@H]12 [IMIPENEM ANHYDROUS] | ≤ 0.5 | ≤ 0.5 | ≤ 0.5 | ≤ 0.5 | ≤ 0.5 | –
15 | COCC1=C(C(=O)O)N2C(=O)[C@@H](NC(=O)/C(=N\OC)c3csc(N)n3)[C@H]2SC1 [CEFPODOXIME] | > 64 | ≤ 0.5 | > 64 | ≤ 0.5 | > 64 | –
16 | CO[C@@]1(NC(=O)C2SC(=C(C(N)=O)C(=O)O)S2)C(=O)N2C(C(=O)O)=C(CSc3nnnn3C)CS[C@@H]21 (stereo not given in full) [CEFOTETAN] | ≤ 0.5 | ≤ 0.5 | 8 (≈ 13.9 µM) | ≤ 0.5 | ≤ 0.5 | –
17 | CO[C@@]1(NC(=O)CSC(F)F)C(=O)N2C(C(=O)O)=C(CSc3nnnn3CCO)CO[C@@H]21 [FLOMOXEF] | – | – | – | – | – | MIC (Shigella sonnei [14]): ≤ 1 µg/mL; MIC (Escherichia coli [15]): ≤ 1 µg/mL; MIC (Escherichia coli [16]): ≤ 1 µg/mL; MIC (Escherichia coli [17]): ≤ 1 µg/mL; MIC (Escherichia coli [18]): ≤ 1 µg/mL
18 | CO/N=C(\C(=O)N[C@@H]1C(=O)N2C(C(=O)[O-])=C(C[n+]3cccc4c3CCC4)CS[C@H]12)c1csc(N)n1 [CEFPIROME] | > 16 | ≤ 1 | > 16 | ≤ 1 | > 16 | –
19 | Cc1nnc(SCC2=C(C(=O)O)N3C(=O)[C@@H](NC(=O)Cn4cnnn4)[C@H]3SC2)s1 [CEFAZOLIN] | – | – | – | – | – | MIC (Shigella sonnei [14]): > 16 µg/mL; MIC (Escherichia coli [15]): > 16 µg/mL; MIC (Escherichia coli [18]): > 16 µg/mL
20 | CC1(C)S[C@@H]2[C@H](NC(=O)[C@H](N)c3ccc(O)cc3)C(=O)N2[C@H]1C(=O)O [AMOXICILLIN] | 2 (≈ 5.47 µM) | ≤ 1 | 8 (≈ 21.9 µM) | 2 (≈ 5.47 µM) | 2 (≈ 5.47 µM) | MIC (Shigella sonnei [21]): 2 µg/mL; MIC (Escherichia coli [10]): 8 µg/mL; MIC (Escherichia coli [22]): ≤ 1 µg/mL; MIC (Escherichia coli [23]): 2 µg/mL; MIC (Escherichia coli [24]): 2 µg/mL
21 | CO[C@@]1(NC(=O)CSCC#N)C(=O)N2C(C(=O)O)=C(CSc3nnnn3C)CS[C@@H]21 [CEFMETAZOLE] | – | ≤ 0.5 | 1 (≈ 2.12 µM) | 1 (≈ 2.12 µM) | 1 (≈ 2.12 µM) | MIC (Shigella sonnei [2]): <=0.5 ug ml-1
22 | CC(C)(O/N=C(\C(=O)N[C@@H]1C(=O)N2C(C(=O)[O-])=C(C[n+]3ccccc3)CS[C@H]12)c1csc(N)n1)C(=O)O [CEFTAZIDIME] | 32 (≈ 58.5 µM) | ≤ 0.25 | 2050 (≈ 3750 µM) | ≤ 0.25 | 64 (≈ 117 µM) | MIC (Escherichia coli [9]): ≤ 0.12 µg/mL; MIC (Escherichia coli [10]): ≤ 0.5 µg/mL; pKi [1]: < 2.00; MIC (Shigella sonnei [11]): ≤ 0.12 µg/mL; MIC (Escherichia coli [12]): ≤ 0.12 µg/mL; MIC (Escherichia coli [13]): ≤ 0.12 µg/mL
23 | CO[C@@]1(NC(=O)Cc2cccs2)C(=O)N2C(C(=O)O)=C(COC(N)=O)CS[C@@H]21 [CEFOXITIN] | ≤ 2 | ≤ 2 | 8 (≈ 18.7 µM) | 4 (≈ 9.36 µM) | ≤ 2 | –
24 | CC(=O)OCC1=C(C(=O)O)N2C(=O)[C@@H](NC(=O)Cc3cccs3)[C@H]2SC1 | – | – | – | – | – | Km (Shigella sonnei [7]): 37.9 µM; kcat (Shigella sonnei [7]): 185 s⁻¹; kcat/Km (Shigella sonnei [8]): 4.9 ×10⁶ /M/s
